Laboratory results reported in ChEMBL document CHEMBL1155910, “Design of Helicobacter pylori glutamate racemase inhibitors as selective antibacterial agents: a novel pro-drug approach to increase exposure” (Bioorg Med Chem Lett, 2008).
In brackets after ≈: the same amount, converted by molar mass.

Assays:
[1] = Aqueous solubility of compound; assay type: physicochemical; conditions: buffer
[2] = Bioavailability in mouse; assay type: ADME, organism-based; conditions: in vivo
[3] = tested on: Helicobacter pylori; assay: Antibacterial activity against hefC-deficient Helicobacter pylori by NCCLS method; assay type: functional
Summary of the method: (§1)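 H. pylori MICs determined following NCCLS guidelines; values carry a twofold variance.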

[4] = tested on: Helicobacter pylori; assay: Antibacterial activity against wild type Helicobacter pylori by NCCLS method; assay type: functional; summary of the method: as §1
[5] = target: T1, Glutamate racemase (Helicobacter pylori (strain ATCC 700392 / 26695) (Campylobacterpylori), UniProt P56068); assay: Inhibition of Helicobacter pylori MurI
T1 sequence (P56068 whole entry): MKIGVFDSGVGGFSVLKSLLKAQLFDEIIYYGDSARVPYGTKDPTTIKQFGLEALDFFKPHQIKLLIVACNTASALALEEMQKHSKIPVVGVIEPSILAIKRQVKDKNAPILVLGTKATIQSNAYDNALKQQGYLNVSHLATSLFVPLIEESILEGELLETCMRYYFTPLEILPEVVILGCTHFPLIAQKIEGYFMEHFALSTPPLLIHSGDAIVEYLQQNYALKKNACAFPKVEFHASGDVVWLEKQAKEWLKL

[6] = Intrinsic clearance in mouse liver microsome; assay type: ADME; conditions: liver microsomes
Summary of the method: (§2)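 Compounds incubated in vitro with human or mouse liver microsomes; parent and metabolite followed over roughly 30 min incubation; intrinsic clearance expressed as µl/min/mg.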

[7] = Intrinsic clearance in human liver microsome; assay type: ADME; conditions: liver microsomes; summary of the method: as §2
[8] = Bioavailability in mouse at 40 mg/kg, po; assay type: ADME, organism-based; conditions: in vivo
[9] = Equilibrium solubility of compound; assay type: physicochemical
[10] = tested on: Mus musculus; assay: Plasma concentration in mouse at 40 mg/kg, po; assay type: ADME, organism-based; parameters: dose 40 mg/kg, route oral; conditions: in vivo

Structure (SMILES)	solubility [1]	bioavailability [2]	MIC [3]	MIC [4]	IC50 [5]	microsomal CLint [6]	microsomal CLint [7]	bioavailability [8]	solubility thermodynamic [9]	Cp [10]
Cn1cc(C#N)cc1-c1c2c(=O)n(C)c(=O)n(CC3CC3)c2nn1Cc1ccnc2ccc(Cl)cc12	< 0.4 µM	< 10%	0.25 µg/mL (≈ 0.5 µM)	0.5 µg/mL (≈ 1 µM)	26 nM	50 µL/min/mg	< 14 µL/min/mg	7.5%	–	–
Cn1cc(S(N)(=O)=O)nc1-c1c2c(=O)n(C)c(=O)n(CC3CC3)c2nn1Cc1c[nH]c2ccc(Cl)cc12	–	–	0.5 µg/mL (≈ 0.921 µM)	> 32 µg/mL	38 nM	> 100 µL/min/mg	56 µL/min/mg	–	–	–
Cn1cc(S(C)(=O)=O)nc1-c1c2c(=O)n(C)c(=O)n(CC3CC3)c2nn1Cc1ccnc2ccc(Cl)cc12	–	–	4 µg/mL (≈ 7.22 µM)	16 µg/mL (≈ 28.9 µM)	160 nM	56 µL/min/mg	23 µL/min/mg	–	–	–
Cc1oc(S(C)(=O)=O)cc1-c1c2c(=O)n(C)c(=O)n(CC3CC3)c2nn1Cc1cn(C)c2ccc(Cl)cc12	–	–	0.5 µg/mL (≈ 0.899 µM)	1 µg/mL (≈ 1.8 µM)	57 nM	> 100 µL/min/mg	> 100 µL/min/mg	–	–	–
CNS(=O)(=O)c1cc(-c2c3c(=O)n(C)c(=O)n(CC4CC4)c3nn2Cc2c[nH]c3ccc(Cl)cc23)n(C)c1	–	–	0.5 µg/mL (≈ 0.899 µM)	16 µg/mL (≈ 28.8 µM)	27 nM	> 100 µL/min/mg	> 100 µL/min/mg	–	–	–
CONS(=O)(=O)c1cc(-c2c3c(=O)n(C)c(=O)n(CC4CC4)c3nn2Cc2ccnc3ccc(Cl)cc23)n(C)c1	–	–	4 µg/mL (≈ 6.85 µM)	16 µg/mL (≈ 27.4 µM)	55 nM	–	–	–	–	–
CONS(=O)(=O)c1cc(-c2c3c(=O)n(C)c(=O)n(CC4CC4)c3nn2Cc2c[nH]c3ccc(Cl)cc23)n(C)c1	–	–	8 µg/mL (≈ 14 µM)	8 µg/mL (≈ 14 µM)	36 nM	–	–	–	–	–
Cn1c(=O)c2c(-c3oc(S(C)(=O)=O)cc3Cl)n(Cc3ccnc4ccc(Cl)cc34)nc2n(CC2CC2)c1=O	–	–	4 µg/mL (≈ 6.96 µM)	4 µg/mL (≈ 6.96 µM)	59 nM	22 µL/min/mg	19 µL/min/mg	–	–	–
Cc1oc(S(C)(=O)=O)cc1-c1c2c(=O)n(C)c(=O)n(CC3CC3)c2nn1Cc1ccnc2ccc(Cl)cc12	–	–	–	4 µg/mL (≈ 7.22 µM)	51 nM	61 µL/min/mg	22 µL/min/mg	–	–	–
Cn1cc([S+](C)[O-])cc1-c1c2c(=O)n(C)c(=O)n(CC3CC3)c2nn1Cc1c[nH]c2ccc(Cl)cc12 (configuration not stated)	–	–	4 µg/mL (≈ 7.62 µM)	16 µg/mL (≈ 30.5 µM)	23 nM	> 100 µL/min/mg	> 100 µL/min/mg	–	–	–
Cn1cc([S+](C)[O-])cc1-c1c2c(=O)n(C)c(=O)n(CC3CC3)c2nn1Cc1ccnc2ccc(Cl)cc12 (configuration not stated)	–	–	0.5 µg/mL (≈ 0.931 µM)	16 µg/mL (≈ 29.8 µM)	37 nM	> 100 µL/min/mg	> 100 µL/min/mg	10%	120 µM (≈ 64.4 µg/mL)	–
Cn1cc(S(C)(=O)=O)cc1-c1c2c(=O)n(C)c(=O)n(CC3CC3)c2nn1Cc1ccnc2ccc(Cl)cc12	–	–	0.5 µg/mL (≈ 0.904 µM)	2 µg/mL (≈ 3.62 µM)	34 nM	< 14 µL/min/mg	20 µL/min/mg	60%	–	1.2 µg/mL
Cn1cc(S(C)(=O)=O)cc1-c1c2c(=O)n(C)c(=O)n(CC3CC3)c2nn1Cc1c[nH]c2ccc(Cl)cc12	–	–	0.5 µg/mL (≈ 0.924 µM)	4 µg/mL (≈ 7.39 µM)	26 nM	64 µL/min/mg	49 µL/min/mg	–	–	–
Cn1cc(S(N)(=O)=O)cc1-c1c2c(=O)n(C)c(=O)n(CC3CC3)c2nn1Cc1ccnc2ccc(Cl)cc12	–	–	0.25 µg/mL (≈ 0.451 µM)	32 µg/mL (≈ 57.8 µM)	16 nM	< 14 µL/min/mg	22 µL/min/mg	–	–	–
Cn1cc(S(C)(=O)=O)nc1-c1c2c(=O)n(C)c(=O)n(CC3CC3)c2nn1Cc1c[nH]c2ccc(Cl)cc12	–	–	2 µg/mL (≈ 3.69 µM)	16 µg/mL (≈ 29.5 µM)	31 nM	> 100 µL/min/mg	49 µL/min/mg	–	–	–
Cn1c(=O)c2c(-c3ccc(S(C)(=O)=O)o3)n(Cc3ccnc4ccc(Cl)cc34)nc2n(CC2CC2)c1=O	–	–	> 64 µg/mL	> 64 µg/mL	1500 nM	14 µL/min/mg	17 µL/min/mg	–	–	–
CNS(=O)(=O)c1cc(-c2c3c(=O)n(C)c(=O)n(CC4CC4)c3nn2Cc2ccnc3ccc(Cl)cc23)n(C)c1	–	–	1 µg/mL (≈ 1.76 µM)	16 µg/mL (≈ 28.2 µM)	44 nM	> 100 µL/min/mg	> 100 µL/min/mg	–	–	–
Cn1cc(S(C)(=O)=O)cc1-c1c2c(=O)n(C)c(=O)n(CC3CC3)c2nn1Cc1cn(C)c2ccc(Cl)cc12	–	–	4 µg/mL (≈ 7.21 µM)	16 µg/mL (≈ 28.8 µM)	33 nM	56 µL/min/mg	23 µL/min/mg	–	–	–
